Source: PubChem BioAssay (Sanford-Burnham Center for Chemical Genomics)
A selection: hits, their analogues and other compounds. The true share with any hit is near 3.1%.
Apaf1 inhib – blocks human Apaf-1 apoptosome activity | O14727 | reconstituted apoptosome caspase-3 activity, DEVD-Rh110 fluorescence | inhibition, % at 20 µM | 330,000 compounds, 0.71% hits; active means inhibition of at least 40% at 20 µM;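 further: plate controls were DMSO wells for no effect and DEVD-CHO caspase inhibitor wells for full effect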
Target sequence (O14727 whole entry, looked up): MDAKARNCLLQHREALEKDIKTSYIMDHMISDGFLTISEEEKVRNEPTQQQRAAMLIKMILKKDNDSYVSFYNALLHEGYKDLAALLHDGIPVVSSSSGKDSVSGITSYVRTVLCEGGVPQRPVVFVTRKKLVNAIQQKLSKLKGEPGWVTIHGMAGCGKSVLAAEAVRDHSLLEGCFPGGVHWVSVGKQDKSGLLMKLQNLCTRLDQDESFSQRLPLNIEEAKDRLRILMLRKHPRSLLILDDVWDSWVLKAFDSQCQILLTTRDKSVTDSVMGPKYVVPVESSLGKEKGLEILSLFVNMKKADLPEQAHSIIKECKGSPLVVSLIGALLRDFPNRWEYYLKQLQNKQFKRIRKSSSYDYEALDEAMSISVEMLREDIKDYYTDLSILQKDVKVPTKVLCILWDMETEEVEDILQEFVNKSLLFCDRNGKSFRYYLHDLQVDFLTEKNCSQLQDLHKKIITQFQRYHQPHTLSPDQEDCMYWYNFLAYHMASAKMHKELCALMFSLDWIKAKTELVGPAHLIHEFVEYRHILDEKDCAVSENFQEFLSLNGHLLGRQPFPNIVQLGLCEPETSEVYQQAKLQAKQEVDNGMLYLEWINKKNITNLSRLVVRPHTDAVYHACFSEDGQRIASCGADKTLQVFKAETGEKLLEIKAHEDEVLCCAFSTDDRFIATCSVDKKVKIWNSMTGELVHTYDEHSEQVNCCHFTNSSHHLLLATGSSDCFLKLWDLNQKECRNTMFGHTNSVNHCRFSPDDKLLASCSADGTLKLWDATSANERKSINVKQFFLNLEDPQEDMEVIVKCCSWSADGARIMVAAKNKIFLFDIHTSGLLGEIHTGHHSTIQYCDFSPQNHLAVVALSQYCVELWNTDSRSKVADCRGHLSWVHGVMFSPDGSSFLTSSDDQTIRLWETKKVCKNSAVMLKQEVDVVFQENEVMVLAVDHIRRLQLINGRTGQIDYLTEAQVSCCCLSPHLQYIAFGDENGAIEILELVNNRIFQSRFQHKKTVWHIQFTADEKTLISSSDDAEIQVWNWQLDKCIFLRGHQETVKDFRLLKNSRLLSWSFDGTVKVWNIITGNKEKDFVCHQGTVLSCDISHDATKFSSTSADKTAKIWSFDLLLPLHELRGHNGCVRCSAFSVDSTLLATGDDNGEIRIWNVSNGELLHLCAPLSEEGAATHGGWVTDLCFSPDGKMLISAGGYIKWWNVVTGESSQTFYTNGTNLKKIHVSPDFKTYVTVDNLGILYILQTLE
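Assay system: Apoptosome proteins | Medium: pH 7.5 Hepes buffer with CHAPS, BSA, DTT | Also added: Cytochrome c and DEVD-Rh110 substrate | Times: 30 min plus 50 min, RT | Detection: Rhodamine 110 fluorescence at Ex 480/Em 540 nm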
SENP8 block-1 – blocks the human protease SENP8. 330,000 compounds, 1.2% hits. purified SENP8, Z-RLRGG-aminoluciferin cleavage, luminescence. AID 2540. inhibition, % at 10 µM. Q96LD8; in the data active means inhibition above about 50%
SENP6 inh – blocks the human protease SENP6; inhibition, % at 10 µM; Recombinant SENP6 catalytic domain, aminoluciferin luminescence; AID 2599; 330,000 compounds, 1.8% hits; Q9GZR1;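 active means inhibition above about 50% at the single tested dose, limit read from the data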;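 further: plate controls were DMSO wells with enzyme for no effect and DMSO wells lacking enzyme for full effect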
SENP8 block-2 – blocks human SENP8 cleavage of Nedd8 substrate. recombinant SENP8, Nedd8 substrate fluorescence. inhibition, % at 20 µM. 360,000 compounds, 0.64% hits; in the data active means inhibition mostly above about 40%, no sharp cut-off; inactive means mostly below about 27%
SENP7 inh – inhibitors of human SENP7 protease. Q9BQF6. recombinant SENP7, Z-RLRGG-aminoluciferin luminescence, 40 min. inhibition, % at 5 µM. 330,000 compounds, 1.5% hits. AID 434973;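 active means inhibition above about 50% at the single test dose, limit read from the data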;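 further: plate controls were DMSO with enzyme for no effect and no enzyme buffer wells for full effect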
UBC13 polyUb – blocks human UBC13 polyubiquitin chain formation; P61088; TR-FRET; inhibition, % at 20 µM; 330,000 compounds, 0.47% hits; AID 485273; in the data active means inhibition above about 45%, passing the limit was not always enough
SENP8 confirm – confirmation of human SENP8 protease inhibitors. shares compounds with SENP7 inh. Recombinant SENP8, Z-RLRGG-aminoluciferin luminescence, 60 min. inhibition, % at 12.5 µM. 6,200 compounds, 40% hits. AID 488912;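 active means mean inhibition across replicates above about 50%, limit read from the data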
SENP6 confirm – confirmation of human SENP6 protease inhibitors; shares compounds with SENP7 inh; recombinant SENP6, Z-RLRGG-aminoluciferin luminescence; inhibition, % at 12.5 µM; 6,200 compounds, 58% hits; AID 488915
SENP7 confirm – human SENP7 inhibition, confirmed; 6,200 compounds, 69% hits; recombinant SENP7, Z-RLRGG-aminoluciferin luminescence, 40 min; inhibition, % at 12.5 µM; shares compounds with SENP7 inh
Casp3 SENP sel – selectivity test for SENP inhibitors: human caspase-3 inhibition; shares compounds with SENP7 inh; purified caspase-3, Z-DEVD-aminoluciferin luminescence, 60 min; inhibition, % at 12.5 µM; 6,200 compounds, 60% hits; AID 488918;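 active means mean inhibition above about 50%, limit read from the data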;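 further: plate controls were enzyme with DMSO for no effect and wells without caspase-3 for full effect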
SENP luc ctr – interferes with luciferase luminescence in SENP counter-screen; Pre-incubated SENP8/Z-RLRGG-aminoluciferin, luciferase luminescence interference; inhibition, % at 12.5 µM; 6,200 compounds, 39% hits; shares compounds with SENP7 inh;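 active means mean inhibition above about 50% when retested at one dose, limit read from the data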;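 further: plate controls were DMSO wells with completed reaction for no effect and substrate without enzyme for full effect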
An asterisk follows results filed as active; i = inactive; nt = no result shown.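 How the source made its calls, unless noted: active means mean inhibition above about 50% in the one-dose retest (limit read from the data); inactive means the rest.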

SMILES | Apaf1 inhib | SENP8 block-1 | SENP6 inh | SENP8 block-2 | SENP7 inh | UBC13 polyUb | SENP8 confirm | SENP6 confirm | SENP7 confirm | Casp3 SENP sel | SENP luc ctr
Oc1ccc(N=Nc2ccccc2)cc1 | 3 | 74* | 82* | 29 | 68* | -15 | 81* | 80* | 91* | 57* | 83*
O=C(Nc1cccc(Oc2ccc(C(=O)O)c(C(=O)O)c2)c1)c1ccc(-c2ccccc2)cc1 | 1 | 44 | 72* | 7 | 2 | 3 | 51* | 39 | 64* | 50* | 68*
Fc1ccc2nc(Nc3nc4cc5c(cc4s3)OCO5)sc2c1 | -7 | -17 | -23 | -395 | 5 | -3 | nt | nt | nt | nt | nt
O=C(OCC(=O)N1CCc2ccccc21)c1ccccc1[N+](=O)[O-] | 4 | 86* | 87* | 4 | 91* | -3 | 94* | 94* | 102* | 95* | 74*
O=C(/C=C/Nc1ccccc1F)c1cccs1 | 4 | 96* | 96* | -79 | 100* | -4 | 97* | 100* | 103* | 98* | 97*
O=C1/C(=C/c2ccc(O)c(O)c2)Oc2cc(O)ccc21 | 6 | -3 | 4 | -240 | 6 | -55 | nt | nt | nt | nt | nt
N#Cc1ccc(C#Cc2ccc3oc4ccccc4c(=O)c3c2)cc1 | 12 | -4 | -18 | -247 | -2 | -21 | nt | nt | nt | nt | nt
CC(O)CC(=O)OC[C@]12CC[C@H]3[C@@](C)(CC[C@H]4C(C)(C)CCC[C@]34C)[C@@H]1CC(C1=CC(=O)OC1O)O2 (stereo partly drawn) | nt | nt | nt | 6 | nt | nt | nt | nt | nt | nt | nt
CC(=O)NC(c1ccccc1)c1nc(-c2ccc(F)c(Cl)c2)cs1 (stereo not drawn) | nt | nt | nt | 22 | nt | nt | nt | nt | nt | nt | nt
CCC(C)NC(=O)c1cc2c(=O)n3ccccc3nc2s1 (stereo not drawn) | 9 | 4 | -8 | -281 | 8 | 26 | nt | nt | nt | nt | nt
O=C(Nc1ccc(-c2nc3cc(Cl)ccc3o2)cc1)C1CCCO1 (stereo not drawn) | -3 | 10 | 30 | -266 | 70* | 13 | 12 | 18 | 42 | 42 | 10
O=[N+]([O-])c1cccc(-c2nc(-c3cccs3)c(-c3cccs3)[nH]2)c1 | 9 | 2 | -4 | -218 | -4 | -3 | nt | nt | nt | nt | nt
CC(C)n1c(-c2ccc(N(C)C)cc2)nc2ccccc21 | 16 | 6 | 10 | -493 | -10 | 8 | nt | nt | nt | nt | nt
O=C(Nc1cccc2ccccc12)c1ccco1 | nt | nt | nt | -3 | nt | nt | nt | nt | nt | nt | nt
COc1ccc(N=C(C)C2=C(O)c3ccccc3C2=O)cc1 | 8 | 73* | 87* | 16 | 77* | 0 | 30 | 74* | 71* | 39 | 12
CN(C)c1ccc(-c2nc3cc(N)ccc3o2)cc1 | 7 | 91* | 93* | -449 | 95* | 0 | 85* | 94* | 100* | 91* | 79*
Cc1ccc(NC2=CC(=O)C(=O)c3ccccc32)c(C)c1 | 87* | 49 | 51* | -415 | 32 | -172 | -4 | 42 | -3 | 4 | 2
Cc1cccc(C(=O)n2c(=S)nc3cc(C)ccn32)c1 | -9 | 58* | 75* | -20 | 81* | 2 | 63* | 72* | 87* | 46 | 30
CCCNC(=O)OC1CC2CC1[C@H]1CCCCN1C2=O (stereo partly drawn) | nt | nt | nt | 19 | nt | nt | nt | nt | nt | nt | nt
Brc1ccc(N=NNc2ccccc2)cc1 | 14 | 12 | 51* | 38 | 20 | -13 | 68* | 74* | 88* | 28 | 46
COc1cccc(/C=N/Nc2nccnc2Cl)c1O | 12 | 96* | 97* | -12 | 100* | -27 | 98* | 99* | 102* | 98* | 88*
CC(C)c1ccc2oc(-c3cc(N)ccc3O)nc2c1 | 18 | 91* | 94* | -115 | 86* | -2 | 44 | 91* | 94* | 70* | 20
O=C(Oc1ccc2ccccc2c1Cl)N1CCCCCC1 | 27 | 54* | 76* | 20 | 53* | -8 | 71* | 70* | 87* | 45 | 37
CSc1nsc(/C=C/Nc2cccc(Cl)c2)c1C#N | 18 | 30 | 67* | -184 | 10 | -10 | -18 | -10 | -2 | 0 | -5
O=C(Nc1cccc(C(F)(F)F)c1)C1Cc2c(-c3ccccc3Oc3ccccc3)ccnc2O1 (stereo not drawn) | nt | nt | nt | 14 | nt | nt | nt | nt | nt | nt | nt
SMILES | Apaf1 inhib | SENP8 block-1 | SENP6 inh | SENP8 block-2 | SENP7 inh | UBC13 polyUb | SENP8 confirm | SENP6 confirm | SENP7 confirm | Casp3 SENP sel | SENP luc ctr
CC(=O)O[C@]1(C(C)=O)CCC2C3C=C(C)C4=CC(=O)CC[C@]4(C)C3CC[C@@]21C (stereo partly drawn) | 20 | -1 | -7 | 20 | -7 | -4 | nt | nt | nt | nt | nt
COc1ccc2oc(=N)c(C(=O)Nc3ccccc3Cl)cc2c1 | 19 | -13 | 12 | -256 | 61* | -6 | 2 | 7 | 9 | 37 | 10
O=C(/C=C/Nc1ccc(F)cc1Br)c1ccccc1 | 7 | 94* | 96* | -83 | 100* | -7 | 31 | 43 | 36 | 75* | 29
CN(Cc1ccccc1)C(=O)[C@@H]1CCCN1C(=O)[C@@H]1CCCN1C(=O)c1ccc(Cl)cc1 | nt | nt | nt | 12 | nt | nt | nt | nt | nt | nt | nt
O=C(c1ccc(Cl)cc1)c1cnc(-c2ccc(Cl)cc2)s1 | 6 | -14 | -4 | 30 | -4 | -17 | nt | nt | nt | nt | nt
O=C(N/N=C/CCc1ccccc1)C1CCCCC1 | 4 | 4 | 1 | 14 | 4 | 5 | nt | nt | nt | nt | nt
CCCNC(=O)C1(C)CCCN(CCC(=O)c2ccccc2)C1 (stereo not drawn) | nt | nt | nt | 24 | nt | nt | nt | nt | nt | nt | nt
C/C(=N/OC(=O)c1ccc(F)cc1)c1ccc(C)cc1 | 1 | 55* | 60* | 20 | 71* | 5 | 12 | 8 | 18 | 17 | 5
Cc1cccc(C)c1NC(=O)CNC(=O)CCCN1C(=O)c2cccc3cccc(c23)C1=O | 15 | 6 | -5 | i | 8 | 26 | nt | nt | nt | nt | nt
COc1ccc([C@@H]2CC(=O)c3c(O)cc(O[C@@H]4OC(CO[C@@H]5OC(C)[C@H](O)[C@H](O)C5O)[C@@H](O)[C@@H](O)C4O)cc3O2)cc1O (stereo partly drawn) | 5 | -7 | -12 | 5 | -6 | -10 | nt | nt | nt | nt | nt
CCc1nc2ccc(C(=O)N3CCN(S(=O)(=O)CC)CC3)cn2c1N(C)Cc1cccs1 | nt | nt | nt | -1 | nt | nt | nt | nt | nt | nt | nt
Cc1ccc(S(=O)(=O)c2c(C)cc(C)nc2Cl)cc1 | 1 | 3 | 62* | 28 | 2 | 5 | 2 | 0 | -5 | -5 | -3
CSc1nc(N)n2nccc2n1 | nt | nt | nt | 0 | nt | nt | nt | nt | nt | nt | nt
